Assay results published in ChEMBL document CHEMBL5653631, “A Potent and Selective ULK1 Inhibitor Suppresses Autophagy and Sensitizes Cancer Cells to Nutrient Stress” (iScience, 2018).
Blank lines part the entries; values can stand above or below the molecule they belong to.

Experiments:
[1] = molecular target: Cell division cycle 7-related protein kinase (Homo sapiens) (UniProt O00311); assay: Inhibition of human recombinant CDC7 at 500 nM related to control ULK1
[2] = molecular target: T1, Dual specificity tyrosine-phosphorylation-regulated kinase 3 (Homo sapiens) (UniProt O43781); assay: Inhibition of human recombinant DYRK3 at 15 nM in presence of ATP by radiometric assay relative to control
T1 sequence (whole entry): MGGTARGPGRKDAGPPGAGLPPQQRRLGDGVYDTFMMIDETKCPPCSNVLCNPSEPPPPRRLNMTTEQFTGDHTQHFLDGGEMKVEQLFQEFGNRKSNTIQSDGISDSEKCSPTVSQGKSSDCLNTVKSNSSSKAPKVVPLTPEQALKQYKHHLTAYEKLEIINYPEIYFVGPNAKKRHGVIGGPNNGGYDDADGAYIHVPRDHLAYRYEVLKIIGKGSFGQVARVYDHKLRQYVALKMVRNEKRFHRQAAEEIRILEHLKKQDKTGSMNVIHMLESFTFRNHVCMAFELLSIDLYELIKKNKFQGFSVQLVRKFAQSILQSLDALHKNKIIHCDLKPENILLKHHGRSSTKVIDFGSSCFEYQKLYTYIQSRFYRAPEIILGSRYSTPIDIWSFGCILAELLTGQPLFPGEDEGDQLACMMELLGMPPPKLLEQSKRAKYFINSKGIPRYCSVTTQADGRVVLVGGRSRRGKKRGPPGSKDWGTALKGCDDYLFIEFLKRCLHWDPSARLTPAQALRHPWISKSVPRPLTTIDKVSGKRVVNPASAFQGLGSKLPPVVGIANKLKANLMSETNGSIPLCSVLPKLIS

[3] = molecular target: Mitogen-activated protein kinase kinase kinase 10 (Homo sapiens) (UniProt Q02779); assay: Inhibition of human recombinant MLK2 at 40 nM related to control ULK1
[4] = molecular target: Tyrosine-protein kinase ABL2 (Homo sapiens) (UniProt P42684); assay: Inhibition of human recombinant ABL2 at 40 nM related to control ULK1
Summary of the method: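 Radiometric activity assays in a panel of 327 human recombinant kinases, each run in duplicate at one inhibitor concentration. Activity remaining is expressed as percent of vehicle control, and percent inhibition is calculated as 100% minus percent activity remaining.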

[5] = molecular target: T2, Tyrosine-protein kinase TXK (Homo sapiens) (UniProt P42681); assay: Inhibition of human recombinant TXK at 40 nM in presence of ATP by radiometric assay relative to control
T2 sequence (whole entry): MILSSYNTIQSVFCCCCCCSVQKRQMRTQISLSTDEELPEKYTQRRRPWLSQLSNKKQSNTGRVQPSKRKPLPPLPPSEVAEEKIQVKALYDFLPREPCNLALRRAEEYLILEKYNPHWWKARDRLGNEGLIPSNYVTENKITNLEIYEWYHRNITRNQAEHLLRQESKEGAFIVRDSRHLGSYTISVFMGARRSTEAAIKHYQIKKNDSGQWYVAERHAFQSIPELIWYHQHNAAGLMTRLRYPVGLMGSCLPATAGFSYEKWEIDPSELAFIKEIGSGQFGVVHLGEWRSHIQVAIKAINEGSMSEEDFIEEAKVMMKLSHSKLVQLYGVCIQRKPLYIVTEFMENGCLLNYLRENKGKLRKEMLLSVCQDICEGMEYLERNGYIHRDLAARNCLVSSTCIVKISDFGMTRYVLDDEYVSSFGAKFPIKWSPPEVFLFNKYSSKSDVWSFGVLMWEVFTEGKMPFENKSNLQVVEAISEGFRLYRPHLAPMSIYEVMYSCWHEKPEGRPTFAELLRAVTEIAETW

[6] = molecular target: T3, Serine/threonine-protein kinase A-Raf (Homo sapiens) (UniProt P10398); assay: Inhibition of human recombinant ARAF at 40 nM in presence of ATP by radiometric assay relative to control
T3 sequence (whole entry): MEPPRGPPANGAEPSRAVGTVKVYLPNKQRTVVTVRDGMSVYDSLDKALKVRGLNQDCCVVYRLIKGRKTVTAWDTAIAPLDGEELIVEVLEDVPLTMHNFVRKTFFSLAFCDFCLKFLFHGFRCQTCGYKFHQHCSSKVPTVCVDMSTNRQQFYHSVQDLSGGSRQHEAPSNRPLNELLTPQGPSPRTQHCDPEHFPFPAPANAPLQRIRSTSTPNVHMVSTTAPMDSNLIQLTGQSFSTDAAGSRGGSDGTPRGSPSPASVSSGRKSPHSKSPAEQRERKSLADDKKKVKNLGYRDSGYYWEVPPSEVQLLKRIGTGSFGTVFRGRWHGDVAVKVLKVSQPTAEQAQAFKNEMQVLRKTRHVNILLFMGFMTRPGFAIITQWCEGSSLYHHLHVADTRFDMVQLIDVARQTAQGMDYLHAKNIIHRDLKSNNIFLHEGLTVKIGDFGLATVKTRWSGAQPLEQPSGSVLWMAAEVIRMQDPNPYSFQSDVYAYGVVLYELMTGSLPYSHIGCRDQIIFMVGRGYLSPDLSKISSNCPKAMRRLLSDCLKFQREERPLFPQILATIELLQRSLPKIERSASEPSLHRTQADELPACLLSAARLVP
Summary of the method: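 Panel of 327 recombinant human kinases, each assayed in vitro by radiometric activity assay in duplicate at a single inhibitor concentration per compound, chosen with reference to its ULK1 inhibition. Activity remaining was expressed as percent of vehicle control, and percent inhibition was calculated as 100 minus percent activity remaining.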

[7] = molecular target: T4, Inhibitor of nuclear factor kappa-B kinase subunit alpha (Homo sapiens) (UniProt O15111); assay: Inhibition of human recombinant IKKa at 40 nM in presence of ATP by radiometric assay relative to control
T4 sequence (whole entry): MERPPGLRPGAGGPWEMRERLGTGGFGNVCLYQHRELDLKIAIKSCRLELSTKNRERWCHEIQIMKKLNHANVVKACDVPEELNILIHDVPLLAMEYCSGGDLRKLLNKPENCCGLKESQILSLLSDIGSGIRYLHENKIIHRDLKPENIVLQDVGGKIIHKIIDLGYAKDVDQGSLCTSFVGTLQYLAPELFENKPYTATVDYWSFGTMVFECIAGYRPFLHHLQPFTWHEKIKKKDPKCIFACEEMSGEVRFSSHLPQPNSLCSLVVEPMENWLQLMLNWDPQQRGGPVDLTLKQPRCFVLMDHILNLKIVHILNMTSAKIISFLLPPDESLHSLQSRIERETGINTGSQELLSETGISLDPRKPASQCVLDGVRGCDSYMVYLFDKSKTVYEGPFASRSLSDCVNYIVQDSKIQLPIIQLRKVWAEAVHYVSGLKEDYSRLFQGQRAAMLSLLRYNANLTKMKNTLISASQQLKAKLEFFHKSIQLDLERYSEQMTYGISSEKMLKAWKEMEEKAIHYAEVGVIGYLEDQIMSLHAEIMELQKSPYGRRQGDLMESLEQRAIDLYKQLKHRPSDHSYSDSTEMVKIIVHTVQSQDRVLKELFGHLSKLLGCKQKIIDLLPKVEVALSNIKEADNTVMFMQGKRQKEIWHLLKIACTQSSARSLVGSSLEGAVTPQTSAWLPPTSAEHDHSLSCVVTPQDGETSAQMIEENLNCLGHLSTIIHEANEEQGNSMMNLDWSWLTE

Sequence of Mitogen-activated protein kinase kinase kinase 10 (Homo sapiens) (Q02779 whole entry, looked up): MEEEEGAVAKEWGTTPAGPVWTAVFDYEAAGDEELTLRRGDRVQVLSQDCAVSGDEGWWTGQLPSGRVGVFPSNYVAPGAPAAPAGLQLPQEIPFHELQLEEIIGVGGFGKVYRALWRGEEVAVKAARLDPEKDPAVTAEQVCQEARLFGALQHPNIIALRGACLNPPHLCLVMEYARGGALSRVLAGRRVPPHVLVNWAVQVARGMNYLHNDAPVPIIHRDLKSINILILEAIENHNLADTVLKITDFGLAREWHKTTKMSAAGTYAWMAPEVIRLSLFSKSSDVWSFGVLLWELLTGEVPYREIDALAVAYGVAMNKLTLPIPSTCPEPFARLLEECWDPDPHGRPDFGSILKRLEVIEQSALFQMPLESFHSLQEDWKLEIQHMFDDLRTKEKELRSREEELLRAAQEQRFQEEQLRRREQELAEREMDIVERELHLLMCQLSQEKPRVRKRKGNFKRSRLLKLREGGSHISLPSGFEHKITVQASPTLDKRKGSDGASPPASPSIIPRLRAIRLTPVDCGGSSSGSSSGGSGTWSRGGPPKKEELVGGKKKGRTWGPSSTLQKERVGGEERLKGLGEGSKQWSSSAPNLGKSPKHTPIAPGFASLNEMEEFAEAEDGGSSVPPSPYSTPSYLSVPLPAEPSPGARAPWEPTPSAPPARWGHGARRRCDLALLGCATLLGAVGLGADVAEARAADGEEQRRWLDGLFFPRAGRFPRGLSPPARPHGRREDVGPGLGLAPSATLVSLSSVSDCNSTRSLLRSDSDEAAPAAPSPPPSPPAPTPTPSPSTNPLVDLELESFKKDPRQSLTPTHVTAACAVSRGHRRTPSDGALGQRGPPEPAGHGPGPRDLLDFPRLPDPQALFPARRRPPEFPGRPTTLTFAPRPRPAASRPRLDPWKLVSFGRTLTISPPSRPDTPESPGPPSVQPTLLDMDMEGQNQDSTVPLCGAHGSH
Sequence of Tyrosine-protein kinase ABL2 (Homo sapiens) (P42684 whole entry): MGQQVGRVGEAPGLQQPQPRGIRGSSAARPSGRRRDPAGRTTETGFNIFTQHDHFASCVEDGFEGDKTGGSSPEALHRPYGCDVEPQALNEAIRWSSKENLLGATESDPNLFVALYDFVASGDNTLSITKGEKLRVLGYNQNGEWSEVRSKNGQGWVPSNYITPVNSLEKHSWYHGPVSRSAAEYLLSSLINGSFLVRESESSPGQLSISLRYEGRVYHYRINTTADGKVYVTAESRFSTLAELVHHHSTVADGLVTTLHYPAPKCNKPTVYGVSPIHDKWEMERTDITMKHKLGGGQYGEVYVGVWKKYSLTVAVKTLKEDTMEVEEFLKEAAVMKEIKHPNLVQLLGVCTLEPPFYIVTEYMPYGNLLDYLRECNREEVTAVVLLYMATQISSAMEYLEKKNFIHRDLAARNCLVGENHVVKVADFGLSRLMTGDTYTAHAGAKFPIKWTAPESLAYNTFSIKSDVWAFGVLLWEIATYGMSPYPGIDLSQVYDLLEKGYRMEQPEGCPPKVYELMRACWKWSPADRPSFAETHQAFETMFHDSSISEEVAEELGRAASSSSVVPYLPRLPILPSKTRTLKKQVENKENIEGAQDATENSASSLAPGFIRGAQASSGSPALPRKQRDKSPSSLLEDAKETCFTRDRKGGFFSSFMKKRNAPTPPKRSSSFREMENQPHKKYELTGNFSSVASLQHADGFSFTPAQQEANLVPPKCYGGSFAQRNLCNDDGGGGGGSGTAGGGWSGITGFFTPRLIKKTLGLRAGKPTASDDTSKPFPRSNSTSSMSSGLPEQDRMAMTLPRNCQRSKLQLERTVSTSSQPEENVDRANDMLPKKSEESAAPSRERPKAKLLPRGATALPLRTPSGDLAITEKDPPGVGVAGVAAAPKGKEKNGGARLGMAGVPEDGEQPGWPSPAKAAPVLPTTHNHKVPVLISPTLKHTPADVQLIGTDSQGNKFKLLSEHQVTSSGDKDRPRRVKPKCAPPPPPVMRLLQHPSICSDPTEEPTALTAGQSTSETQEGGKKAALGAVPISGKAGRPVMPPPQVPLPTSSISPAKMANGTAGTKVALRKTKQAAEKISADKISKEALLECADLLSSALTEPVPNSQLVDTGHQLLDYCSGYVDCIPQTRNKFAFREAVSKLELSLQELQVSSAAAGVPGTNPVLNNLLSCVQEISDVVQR
Sequence of Cell division cycle 7-related protein kinase (Homo sapiens) (O00311 whole entry, looked up): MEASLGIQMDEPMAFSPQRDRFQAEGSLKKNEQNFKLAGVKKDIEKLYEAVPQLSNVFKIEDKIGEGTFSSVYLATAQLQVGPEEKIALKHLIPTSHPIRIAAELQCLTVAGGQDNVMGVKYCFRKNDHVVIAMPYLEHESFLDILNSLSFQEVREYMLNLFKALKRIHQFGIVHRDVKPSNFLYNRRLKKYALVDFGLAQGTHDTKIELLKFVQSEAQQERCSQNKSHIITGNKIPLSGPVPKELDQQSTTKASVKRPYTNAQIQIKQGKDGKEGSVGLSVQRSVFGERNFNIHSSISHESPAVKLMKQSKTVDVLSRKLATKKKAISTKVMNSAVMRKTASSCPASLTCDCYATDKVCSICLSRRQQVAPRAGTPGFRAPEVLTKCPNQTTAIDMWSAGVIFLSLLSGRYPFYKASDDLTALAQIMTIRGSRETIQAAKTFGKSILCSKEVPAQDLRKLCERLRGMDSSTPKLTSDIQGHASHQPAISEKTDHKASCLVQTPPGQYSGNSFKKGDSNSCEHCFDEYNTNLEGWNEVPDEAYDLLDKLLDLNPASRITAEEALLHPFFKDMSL

- fold change (FC) [1]: 0
SMILES: CNC(=O)c1ccccc1Oc1nc(Nc2cc(OC)c(OC)c(OC)c2)ncc1Br

- inhibition [2]: 23%
SMILES: CC(C)[C@H](NC(=O)c1cc(-c2cnn3cc(-c4ccc(OCCN5CCCCC5)cc4)cnc23)cs1)C(F)(F)F

- fold change (FC) [3]: 0
- fold change (FC) [4]: 0.1
- inhibition [5]: 13%
- inhibition [6]: 0%
- inhibition [7]: 0%
SMILES: O=C(N[C@@H](C1CC1)C(F)(F)F)c1cc(-c2cnn3cc(-c4ccc(F)cc4)cnc23)cs1
